Assay outcomes deposited in PubChem BioAssay by The Scripps Research Institute Molecular Screening Center.
rCAG RNA binder = r(CAG) repeat RNA binding. TO-PRO-1 dye displacement fluorescence. inhibition, % at 3 µM. 370,000 compounds, 1.3% hits. AID 651821;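 active = inhibition above the plate cutoff, the mean of all test compounds on that plate plus 3 SD, cut at about 35% in these data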;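 also: 0% = DMSO alone and 100% = 100 µM mitoxantrone as full dye displacement; higher means more dye released from RNA so lower well fluorescence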
HCV core dimer = blocks dimerization of HCV core protein | TR-FRET GST/Flag-core106 dimerization, 1536-well | inhibition, % at 5 µM | 300,000 compounds, 0.33% hits | AID 1899;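 active = inhibition above the mean of all tested compounds plus 3 SD, set per screening campaign, cut at about 45% in these data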
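Assay system: tagged HCV core106 pair (GST and Flag); medium: KF-containing HEPES buffer, pH 7.45, DTT, CHAPS, BSA; also added: Eu donor and XL665 acceptor anti-tag antibodies; dosing: 5 µM single dose; timing: compound-protein-antibody incubation 4 h at 22.5 °C; signal: TR-FRET 671 and 617 nm emission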
TAAR1 agonist = human TAAR1 agonism. activation, % at 3 µM. 360,000 compounds, 0.99% hits. CHO RD-HGA16 TAAR1, Fluo-8 calcium fluorescence; vehicle wells 0%, saturating PEA agonist 100%. Q96RJ0;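 active = activation above the mean activation of all test compounds in the run plus 3 SD, cut at about 38% in these data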
Target sequence (Q96RJ0 whole entry, looked up): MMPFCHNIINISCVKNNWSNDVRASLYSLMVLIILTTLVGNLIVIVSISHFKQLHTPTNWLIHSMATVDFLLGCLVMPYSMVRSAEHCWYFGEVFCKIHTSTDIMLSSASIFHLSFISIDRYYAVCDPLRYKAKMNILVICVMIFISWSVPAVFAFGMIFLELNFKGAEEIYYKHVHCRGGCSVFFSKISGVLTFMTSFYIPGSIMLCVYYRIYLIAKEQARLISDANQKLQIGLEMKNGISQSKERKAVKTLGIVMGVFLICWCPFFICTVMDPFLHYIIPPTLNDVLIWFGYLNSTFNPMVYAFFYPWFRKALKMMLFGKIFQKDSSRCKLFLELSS
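Signal – calcium-sensitive Fluo-8 signal, excitation 470-495, emission 515-575 nm · System – RD-HGA16 (CHO) cells co-expressing Gα16 and hTAAR1 · Incubation – 17-24 h seeding, 75 min 37 °C dye, 30 min RT · Compound dosing – 3 µM single concentration · Repeats – no replicates (n 1)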
TAAR1 antagonist = antagonists of human TAAR1 | 360,000 compounds, 1.5% hits | inhibition, % at 3 µM | Q96RJ0 | CHO RD-HGA16 TAAR1, Fluo-8 calcium fluorescence, antagonist;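 active = inhibition above a per-plate cutoff, the mean inhibition of test compounds on that plate plus 3 SD, cut at about 49% in these data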;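 also: 0% = DMSO plus EC80 beta-PEA response and 100% = DMSO alone without agonist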
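System: RD-HGA16 CHO cells with stable hTAAR1 and Gα16 | Probe or stimulus: EC80 β-phenethylamine stimulus | Dosing: 3 µM, single point | Times: Dye loading 75 min at 37 °C, then 30 min room temperature | Measured by: Fluo-8 calcium-sensitive fluorescence | Read-out basis: % inhibition of agonist calcium response | Replicates: n of 1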
NS3 helicase inh = HCV NS3 helicase inhibition; inhibition, % at 10.9 µM; NS3 helicase DNA unwinding, Cy5 molecular beacon fluorescence; 290,000 compounds, 0.56% hits; AID 1800;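 active = inhibition above the mean of all tested compounds plus 3 SD, set per campaign, cut at about 35% in these data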;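 also: 0% = DMSO wells and 100% = thioflavine S control wells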
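Assay system – hepatitis C virus NS3 helicase domain fragment enzyme · Buffer or medium – MOPS pH 6.5, MgCl2, DTT, Tween20, BSA · Reagent – Cy5/quencher beacon DNA duplex and ATP to start · Compound – single 10.9 µM dose · Timing – 1 h at 25 °C · Technique – Cy5 beacon fluorescence read at start and 1 h · Measure – % inhibition of unwinding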
TAAR1 ag conf = human TAAR1 agonism, confirmed; shares compounds with TAAR1 agonist; CHO RD-HGA16 TAAR1, Fluo-8 calcium fluorescence; scaled: DMSO 0%, maximal phenethylamine 100%; activation, % at 3 µM; 2,400 compounds, 82% hits;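 active = activation above a cutoff set at the run's mean compound activation plus 3 SD, cut at about 39% in these data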
Ga16 nonsel ag = counter-screen for TAAR1 agonists: nonselective agonists in parental cells. 2,400 compounds, 50% hits. shares compounds with TAAR1 agonist. CHO-Ga16 parental, Fluo-8 calcium fluorescence; normalized to maximal ATP response, DMSO zero. activation, % at 3 µM;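 active = activation above the run cutoff, the mean activation over all tested wells plus 3 SD, cut at about 12% in these data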;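 also: 0% = DMSO wells and 100% = maximal ATP response on the peak over basal ratio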
TAAR1 desensitize = counter-screen for human TAAR1 agonists: agonists that desensitize TAAR1. shares compounds with TAAR1 agonist. CHO RD-HGA16 hTAAR1, Fluo-8 calcium, beta-PEA response inhibition. inhibition, % at 3 µM. 2,400 compounds, 46% hits;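 active = inhibition above the run cutoff, the mean inhibition of all test compounds plus 3 SD, cut at about 49% in these data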;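 also: beta-PEA stimulus applied at its EC80; loss of beta-PEA calcium signal after compound pretreatment read as receptor desensitization; 0% = DMSO with beta-PEA at EC80 and 100% = DMSO alone without agonist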
Ga16 nonsel ant = nonselective Ga16 antagonism, counter-screen; shares compounds with TAAR1 agonist; AID 651952; inhibition, % at 3 µM; CHO-Ga16 ATP-induced calcium, Fluo-8 fluorescence; 2,400 compounds, 39% hits;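 active = inhibition above the plate's mean compound inhibition plus 3 SD, computed per plate, cut at about 22% in these data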;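 also: 0% = EC80 ATP with DMSO and 100% = DMSO wells without ATP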
* = called active by the depositor; i = inactive; nt = not tested or not shown; + = active, no number. Sampled rows, rich in hits. Any-hit rate of the full collection: about 3.7%.

SMILES	rCAG RNA binder	HCV core dimer	TAAR1 agonist	TAAR1 antagonist	NS3 helicase inh	TAAR1 ag conf	Ga16 nonsel ag	TAAR1 desensitize	Ga16 nonsel ant
CCN(CC)C1=CC2=CC(=C(C#N)C#N)CCC2CC1 (stereo not drawn)	i	-37	1000*	109*	20	+	+	106*	103*
O=C(Nc1ccccc1)Nc1nncs1	6	-4	nt	nt	2	nt	3	nt	7
CC(=O)N1CCN(c2ccc(N3CCN(C(C)=O)[C@@H](C)C3)c(C)c2)[C@H](C)C1	2	nt	5	-15	nt	nt	nt	nt	nt
COc1cc(NC(=O)C2CCCN(S(=O)(=O)c3ccc(C)cc3)C2)cc(OC)c1 (stereo not drawn)	1	nt	nt	nt	nt	nt	nt	nt	nt
COC(=O)[C@]12C[C@H](CC(=O)NCCCN3CCCC3=O)C(=O)N(Cc3ccco3)C1=C[C@H](C(C)(C)C)O[C@@H]2C	-3	nt	nt	nt	nt	nt	nt	nt	nt
CN(C)C(=O)C[C@H]1CC[C@H]2[C@H](COc3ccc(NC(=O)C4CC4)cc3C(=O)N2C)O1	-1	nt	nt	nt	nt	nt	nt	nt	nt
O=C(NNC(=O)c1cccc([N+](=O)[O-])c1)c1ccncc1	-2	-1	4	-2	15	nt	nt	nt	nt
Cc1nn(Cc2ccccc2Cl)c(C)c1NC(=O)c1cc(-c2ccc(F)cc2)on1	-2	2	55*	63*	-7	21	8	53*	26*
NC(Cc1ccccc1)c1csc(Nc2ccc(C(=O)NCCO)cc2)n1 (stereo not drawn)	10	nt	45*	23	nt	76*	2	58*	10
Cc1ccc(S(=O)(=O)N2CCCC(C(=O)Nc3cccnc3)C2)cc1 (stereo not drawn)	-6	-5	16	7	12	nt	nt	nt	nt
Cc1sc2ccc3sccc3c2[n+]1C	-2	-10	48*	13	-2	14	8	11	10
Cc1ccnc(NC(=O)Nc2ccc3c(c2)OCO3)c1	-1	2	47*	4	-6	87*	0	66*	4
NC(=O)c1ncn([C@@H]2O[C@H](C(=O)N3CCCN(Cc4ccccc4F)CC3)[C@@H](O)[C@H]2O)n1	2	nt	2	-22	nt	nt	nt	nt	nt
Oc1c(C(c2ccc(F)cc2)N2CCc3ccccc3C2)sc2ncnn12 (stereo not drawn)	4	0	nt	nt	-2	nt	7	nt	13
CN(C)c1ccc(/C=C/C(=O)c2cccc(Br)c2)cc1	-14	-2	328*	109*	-8	126*	125*	85*	83*
COc1ccc(OC)c(-c2csc(NC(=O)Cc3ccc(F)cc3)n2)c1	0	-7	0	40	-21	nt	nt	nt	nt
O[C@H](COc1ccc(C(F)(F)F)cc1)CN1CCC(C(O)(c2ccccc2)c2ccccc2)CC1	-2	nt	nt	nt	nt	nt	nt	nt	nt
CCC(C)c1ccc(NC(=O)CSc2nnc(-c3cccc(C)c3)n2C)cc1 (stereo not drawn)	2	nt	nt	nt	nt	nt	nt	nt	nt
Oc1ccc(Br)cc1/C=N/n1c(-c2ccccc2)n[nH]c1=S	26	0	-1	0	27	nt	nt	nt	nt
CCN1C(=O)Cc2cc(S(=O)(=O)NCCc3ccccc3)ccc21	16	14	51*	-11	-14	46*	2	1	7
COc1ccccc1Nc1nc(N)nc(CN2CCc3ccccc3C2)n1	-7	-13	43*	-8	-5	54*	1	-3	6
CCCCCNC(=O)C(c1ccc(OC)cc1)n1c(=O)c(-c2ccco2)nc2ccccc21 (stereo not drawn)	32	nt	-2	-17	nt	nt	nt	nt	nt
Cc1cccc(OCCCN2CCC(C(O)(c3ccccc3)c3ccccc3)CC2)c1	0	nt	41*	38	nt	32	16*	27	30*
O=C(NCN1CCc2ccccc2C1)c1ccccc1	3	7	82*	54*	7	50*	1	21	5
CCCc1cc(=O)[nH]c(SCC(=O)N2CCc3ccccc3C2)n1	4	nt	85*	55*	nt	92*	5	29	0
COc1ccc(C(=O)NNC(=S)NC(=O)c2ccc(Cl)cc2)cc1	12	-1	176*	106*	nt	141*	117*	102*	86*
